High-throughput results from PubChem BioAssay.
GPR7 antagonist = GPR7 receptor antagonists, primary screen, cell-based, fluorescence, single concentration; Neuropeptides B/W receptor type 1 (Homo sapiens), P48145; GPR7-expressing cells, fluorescence antagonist assay; inhibition, % at 4.4 µM; 290,000 compounds, 1.1% hits; in the data active = inhibition above about 16%, passing the limit was not always enough;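 note: cells stimulated with the agonist NPW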
Target sequence (P48145 whole entry, looked up): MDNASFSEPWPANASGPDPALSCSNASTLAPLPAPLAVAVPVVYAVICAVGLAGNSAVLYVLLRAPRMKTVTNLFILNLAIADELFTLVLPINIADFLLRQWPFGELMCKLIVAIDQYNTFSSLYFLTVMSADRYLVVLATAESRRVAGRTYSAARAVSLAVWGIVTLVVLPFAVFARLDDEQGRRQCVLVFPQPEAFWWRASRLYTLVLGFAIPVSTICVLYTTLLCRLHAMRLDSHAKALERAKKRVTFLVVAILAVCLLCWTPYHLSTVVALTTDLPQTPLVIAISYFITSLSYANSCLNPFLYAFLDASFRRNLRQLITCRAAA
DAGLB inhibitor = DAGLB lipase inhibitors, primary screen, biochemical, fluorescence, HTS | HEK293T DAGLB membrane lysate, EnzChek fluorogenic substrate | inhibition, % at 5.17 µM | 340,000 compounds, 0.059% hits; in the data active = inhibition above about 34%
TAAR1 agonist = human TAAR1 agonists, primary screen, Fluo-8 calcium fluorescence, CHO RD-HGA16 cells | vehicle wells 0%, saturating PEA agonist 100% | activation, % at 3 µM | Trace amine-associated receptor 1 (Homo sapiens), Q96RJ0 | 360,000 compounds, 0.99% hits;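 active = activation above the mean activation of all test compounds in the run plus 3 SD, cut at about 38% in these data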
Target sequence (Q96RJ0 whole entry, looked up): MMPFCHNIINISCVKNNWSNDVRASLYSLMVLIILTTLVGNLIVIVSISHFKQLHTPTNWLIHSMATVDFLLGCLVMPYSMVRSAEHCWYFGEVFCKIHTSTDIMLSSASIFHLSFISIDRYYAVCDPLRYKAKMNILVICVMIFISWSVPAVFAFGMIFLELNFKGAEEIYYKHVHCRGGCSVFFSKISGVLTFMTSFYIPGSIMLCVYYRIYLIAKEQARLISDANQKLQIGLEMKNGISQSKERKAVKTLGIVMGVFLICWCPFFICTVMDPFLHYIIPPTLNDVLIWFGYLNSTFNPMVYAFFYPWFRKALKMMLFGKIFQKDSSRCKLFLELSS
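Repeats: no replicates (n 1) | Material: CHO-derived RD-HGA16 cells with stable Gα16 and human TAAR1 | Technique: Kinetic Fluo-8 calcium fluorescence | Schedule: 17-24 h seeding, 75 min 37 °C dye, 30 min RT | Evaluation: % activation from peak over basal fluorescence ratio, DMSO-to-PEA scaled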
MPTP block = mitochondrial permeability transition pore inhibitors, primary screen, biochemical, isolated mouse mitochondria, absorbance | Ca2+ swelling absorbance, 30 min | inhibition, % at 10 µM | 360,000 compounds, 1.4% hits;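 active = inhibition of 50% or more, scaled per plate between neutral and stimulator controls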
TAAR1 antagonist = human TAAR1 antagonists, primary screen, Fluo-8 calcium fluorescence, CHO RD-HGA16 cells. inhibition, % at 3 µM. 360,000 compounds, 1.5% hits. antagonist. AID 624466, 2012. Trace amine-associated receptor 1 (Homo sapiens), Q96RJ0;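 active = inhibition above a per-plate cutoff, the mean inhibition of test compounds on that plate plus 3 SD, cut at about 49% in these data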
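Material: RD-HGA16 CHO cells with stable hTAAR1 and Gα16; Dosing: single nominal final test compound concentration of 3 µM; Schedule: seeding 17-24 h prior, 75-min 37 °C, 30-min RT dye loading; Detection: kinetic Fluo-8 calcium fluorescence measurement; Measure: % inhibition from peak post-agonist over basal fluorescence ratio; Benchmarks: vehicle and agonist controls.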
Hits are given with their value. Rows were chosen to be rich in hits. Some 4% of all compounds tested hit in one or more screens of this group.

What do the screens show for `Cn1c(=O)c(C(=O)NNC(=O)c2ccccc2Br)c(O)c2ccccc21`?
GPR7 antagonist: inactive; DAGLB inhibitor: inactive; TAAR1 agonist: inactive; MPTP block: inactive; TAAR1 antagonist: inactive

How did COC(=O)c1cccc(-n2c(C)cc(O)cc2=O)c1 do in these assays?
TAAR1 agonist: inactive; TAAR1 antagonist: inactive

How did O=C(COc1ccccc1)Nc1cccc(-c2ccc(N3CCOCC3)nn2)c1 do in these assays?
DAGLB inhibitor: inactive; TAAR1 agonist: inactive; MPTP block: inactive; TAAR1 antagonist: 49

How did CC(=O)C1=C(C)OC(N)=C(C#N)C1c1cccc([N+](=O)[O-])c1 (centres undefined) do in these assays?
GPR7 antagonist: 32.9; DAGLB inhibitor: inactive; TAAR1 agonist: inactive; MPTP block: inactive; TAAR1 antagonist: inactive

How did CCCCCCCCCCCCCCCC[n+]1ccc(C(N)=O)cc1 do in these assays?
GPR7 antagonist: inactive; DAGLB inhibitor: inactive; TAAR1 agonist: inactive; MPTP block: inactive; TAAR1 antagonist: inactive

Results for Cn1c(=O)oc2cc(S(=O)(=O)N3CCN(c4ccccc4)CC3)ccc21 ?
GPR7 antagonist: inactive; DAGLB inhibitor: inactive; TAAR1 agonist: inactive; MPTP block: inactive; TAAR1 antagonist: inactive

How did CC(=O)Nc1ccc(S(=O)(=O)Oc2ccccc2N2CCCCC2)cc1 do in these assays?
GPR7 antagonist: 20.0; DAGLB inhibitor: inactive; TAAR1 agonist: inactive; MPTP block: inactive; TAAR1 antagonist: inactive

Results for Cc1ccc(CN(c2ccc(C(=O)Nc3ccc4c(c3)OCO4)cc2)S(C)(=O)=O)cc1 ?
GPR7 antagonist: inactive; DAGLB inhibitor: inactive; TAAR1 agonist: inactive; MPTP block: inactive; TAAR1 antagonist: inactive

What do the screens show for `COc1ccc(-c2cn(CCc3c[nH]c4ccccc34)nn2)cc1`?
GPR7 antagonist: inactive; DAGLB inhibitor: inactive; TAAR1 agonist: inactive; MPTP block: inactive; TAAR1 antagonist: inactive

What do the screens show for `C[C@H](O)[C@@H]1CN2CCc3c([nH]c4ccccc34)[C@@H]2C[C@@H]1N(C)CC1CCCCC1`?
TAAR1 agonist: inactive; TAAR1 antagonist: inactive

What do the screens show for `COc1cccc(S(=O)(=O)NCc2ccc(C(=O)Nc3ccc(Cl)cc3)cc2)c1`?
GPR7 antagonist: inactive; DAGLB inhibitor: inactive; TAAR1 agonist: inactive; MPTP block: inactive; TAAR1 antagonist: inactive

How did CC1Sc2ccc(S(=O)(=O)N(C)Cc3ccccc3)cc2NC1=O (centres undefined) do in these assays?
GPR7 antagonist: inactive; DAGLB inhibitor: inactive; TAAR1 agonist: inactive; MPTP block: inactive; TAAR1 antagonist: 49

How did CCCCCCCCN1C(=O)[C@H](CC(=O)NCc2ccccc2)C[C@@]2(C(=O)OC)CCCCC=C12 do in these assays?
TAAR1 agonist: inactive; MPTP block: inactive; TAAR1 antagonist: inactive

What do the screens show for `Oc1ccc2ccccc2c1N=Nc1ccccc1F`?
GPR7 antagonist: inactive; DAGLB inhibitor: inactive; TAAR1 agonist: inactive; MPTP block: inactive; TAAR1 antagonist: inactive

What do the screens show for `COc1cccc(Nc2nc(C(N)Cc3ccc(Cl)cc3)cs2)n1` (centres undefined)?
TAAR1 agonist: 65; MPTP block: inactive; TAAR1 antagonist: 55

What do the screens show for `CC(=O)Nc1cc2c(cc1[N+](=O)[O-])-c1ccccc1C2=NO`?
DAGLB inhibitor: inactive; TAAR1 agonist: inactive; MPTP block: inactive; TAAR1 antagonist: inactive

What do the screens show for `CN(C)S(=O)(=O)c1cccc(NC(=O)c2ccc(COc3ccccc3)cc2)c1`?
GPR7 antagonist: inactive; DAGLB inhibitor: inactive; TAAR1 agonist: inactive; MPTP block: inactive; TAAR1 antagonist: 77

What do the screens show for `CC(C)C[C@H]1CN([C@@H](Cc2ccccc2)CN2CCC[C@@H]2CN2C(=O)C(=O)NC[C@@H]2Cc2ccccc2)C(=O)C(=O)N1CC1CCCCC1`?
TAAR1 agonist: inactive; MPTP block: inactive; TAAR1 antagonist: inactive

Results for C[C@H](O)[C@@H]1C(=O)N2CCc3ccc(-c4ccccc4)cc3[C@@H]2C[C@@H]1N(C)C(=O)c1ccco1 ?
DAGLB inhibitor: inactive; TAAR1 agonist: inactive; MPTP block: inactive; TAAR1 antagonist: inactive

How did CCCn1c(=O)c(C(=O)Nc2ncccc2C)c(O)c2ccccc21 do in these assays?
GPR7 antagonist: inactive; DAGLB inhibitor: inactive; TAAR1 agonist: 40.3; MPTP block: inactive; TAAR1 antagonist: inactive

Results for Cc1nccn1CC(=O)N/N=C/c1c[nH]c2ccccc12 ?
GPR7 antagonist: inactive; DAGLB inhibitor: inactive; TAAR1 agonist: inactive; MPTP block: inactive; TAAR1 antagonist: inactive

What do the screens show for `CCc1ccc2c(c1)Sc1ccccc1CC2N1CCN(C)CC1` (centres undefined)?
DAGLB inhibitor: inactive; TAAR1 agonist: 43.2; MPTP block: inactive; TAAR1 antagonist: inactive

How did CCCN1C(=O)/C(=C/c2ccc(N3CCOCC3)cc2)NC1=S do in these assays?
GPR7 antagonist: inactive; DAGLB inhibitor: inactive; TAAR1 agonist: 53.9; MPTP block: inactive; TAAR1 antagonist: inactive

What do the screens show for `COCC#Cc1cnc2c(c1)C(=O)N([C@@H](C)CO)C[C@H](C)[C@H](CN(C)C(=O)c1ccc3c(c1)OCO3)O2`?
TAAR1 agonist: inactive; TAAR1 antagonist: inactive

What do the screens show for `c1csc(COc2ccccc2CNC2CCCCC2)c1`?
GPR7 antagonist: 24; DAGLB inhibitor: inactive; TAAR1 agonist: inactive; MPTP block: inactive; TAAR1 antagonist: inactive

Results for CCCN1CCCCC(NC(=O)c2ccccc2C)C1=O (centres undefined) ?
TAAR1 agonist: inactive; TAAR1 antagonist: inactive

How did N#C/C(=C/c1ccc(-c2ccccc2)o1)c1nc(-c2cccs2)cs1 do in these assays?
GPR7 antagonist: inactive; DAGLB inhibitor: inactive; TAAR1 agonist: inactive; MPTP block: inactive; TAAR1 antagonist: 55.0

Results for COc1ccc(-c2cc(C(=O)Nc3ccc(S(N)(=O)=O)cc3)c3ccccc3n2)cc1OC ?
GPR7 antagonist: inactive; DAGLB inhibitor: inactive; TAAR1 agonist: inactive; MPTP block: inactive; TAAR1 antagonist: inactive

Results for COc1ccc([C@H]2CC(=O)C=C(c3cccc(OC)c3OC)C2)cc1OC ?
DAGLB inhibitor: inactive; TAAR1 agonist: inactive; MPTP block: inactive; TAAR1 antagonist: 52
